The text below walks through data of article PMC4502742 (Autophagy, 2015).

Series [1] deals with B cells from MRL/lpr mice. The series is described as follows: Internalization and colocalization in purified B cells, confocal microscopy. Type of series: cell-based, mouse. The conditions noted are these: PBS-2% FCS.
The subject of series [2] is chaperone-mediated autophagy (CMA) in NIH3T3 cells. The series is described as follows: CMA activity, KFERQ-PA-mCherry1 reporter. It counts as cell-based, mouse. The conditions noted are these: NIH3T3, serum-free medium, 10 and 30 μM peptide, 12 h; N > 50 cells; Fig. 4. The essentials:
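NIH3T3 cells stably expressing the photoactivable KFERQ-PA-mCherry1 reporter were photoactivated, then kept in serum-free medium to maximally activate CMA, with or without 10 or 30 μM test peptide for 12 h. Scrambled and unphosphorylated peptides served as controls. Nuclei were stained with DAPI. Fluorescent puncta per cell were counted in at least 50 cells. Results are mean + SEM; Student t test.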

Another series concerns the target HSPA8 (Bos taurus, UniProt P19120). The series is described as follows: HSPA8 ATPase activity. The conditions noted are these: HSPA8 500 nM without HSP40; 100 μM ATP; 3 h at 37°C; luminescence; 3 independent experiments; Fig. 1D. Type of series: biochemical.
For the next series, the system named is MRL/lpr mice splenocytes. The series is described as follows: Intracellular localization in splenocytes after iv administration. Type of series: in vivo, mouse. The following applies: 1 h after iv administration; Fig. S5. The essentials:
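MRL/lpr mice (10–12 wk old) received 100 μg Alexa Fluor 488-labeled peptide intravenously. Splenocytes taken 1 h after injection were incubated for 30 min at 37°C in complete RPMI with 100 nM LysoTracker Red DND-99 or 500 nM MitoTracker Deep Red FM. After washing in the same medium, they were imaged immediately by confocal microscopy.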

Series [3] has as its system CTSD/cathepsin D and CTSL/cathepsin L. The series is described as follows: Stability in artificial lysosomal fluid. It counts as in vitro ADME.
Series [4] is described as follows: Stability in matrices of isolated lysosomes. It counts as in vitro ADME. The conditions noted are these: pH 4.2, 5.3, 7.2. Put shortly: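 Peptide stability was tested in artificial lysosomal fluid at pH 4.2, 5.3 and 7.2. The fluid was supplemented with CTSD plus CTSL or with matrix extracted from isolated lysosomes. Samples were analysed by analytical RP-HPLC at 220 nm using water + 0.1% TFA and acetonitrile + 0.08% TFA eluents. Degradation was judged from the remaining intact-peptide peak area at several time intervals.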

Series [5] has as its system chaperone-mediated autophagy (CMA) in NIH3T3 cells. The series is described as follows: CMA activity, KFERQ-PS-Dendra reporter, high-content microscopy. Type of series: cell-based, mouse. The conditions noted are these: 6 P140 concentrations, serum, starvation, paraquat 50 μM, > 700 cells, compared to an inactive P140 analog, Fig. S9.
Series [6] concerns lysosomes isolated from mouse liver. The series is described as follows: CMA in vitro: GAPDH binding and uptake by isolated lysosomes. Type of series: biochemical.
The next series relates to CTSD. The series is described as follows: CTSD protein in purified B cells of treated mice, western immunoblotting. It counts as in vivo. The following applies: MRL/lpr mice, 100 μg P140/mouse/injection once or 6 times at daily intervals; Fig. 5F. Put shortly:
(§1)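 MRL/lpr mice (10–13 wk old, 3 per group) received 100 μg test peptide per injection. Dosing was either once, with cells taken 5 d later, or 6 times at daily intervals, with cells taken 1 d after the last injection. Purified B cells were immunoblotted and band intensity was expressed relative to β-ACTA. Ratios were normalized to untreated MRL/lpr mice and given as mean of 3 mice + SD; at least 2 independent experiments.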
In general terms: Immunoblotting shows a protein as a band on a membrane.

The subject of the next series is LAMP1. The series is described as follows: LAMP1 protein in purified B cells of treated mice, western immunoblotting. Type of series: in vivo. The conditions noted are these: MRL/lpr mice, 100 μg P140/mouse/injection once or 6 times at daily intervals; Fig. 5F. The essentials:
as §1

A further series relates to LAMP2A. The series is described as follows: Lamp2a mRNA in purified B cells, qRT-PCR. The following applies: B cells of MRL/lpr mice; Fig. S13. Type of series: in vivo, mouse. (In general: Real-time PCR tracks product formation cycle by cycle.)
The next series deals with MRL/lpr lupus-prone mice. The conditions noted are these: cited from earlier work.
A further series deals with lupus patients. The conditions noted are these: phase II clinical trials; cited from earlier work.
The test system of series [7] is HSPA8/HSC70/HSP73 chaperone. The conditions noted are these: cited from earlier work.
For series [8], the system named is major histocompatibility complex class II (MHCII) molecules. The following applies: cited from earlier work.
For series [9], the target named is HSPA8 N-terminal fragment 1-386 (nucleotide binding domain) (human, UniProt P11142 1-386). The series is described as follows: ELISA. On the technique in general: ELISA stands for enzyme-linked immunosorbent assay.
Where [10] appears, read: administered intravenously to MRL/lpr mice.

Non-standard residues stand in square brackets, D forms with d. No end group written: not given here. pS = N[C@@H](COP(=O)(O)O)C(=O)O

Sequence of HSPA8 N-terminal fragment 1-386 (nucleotide binding domain) (P11142 1-386): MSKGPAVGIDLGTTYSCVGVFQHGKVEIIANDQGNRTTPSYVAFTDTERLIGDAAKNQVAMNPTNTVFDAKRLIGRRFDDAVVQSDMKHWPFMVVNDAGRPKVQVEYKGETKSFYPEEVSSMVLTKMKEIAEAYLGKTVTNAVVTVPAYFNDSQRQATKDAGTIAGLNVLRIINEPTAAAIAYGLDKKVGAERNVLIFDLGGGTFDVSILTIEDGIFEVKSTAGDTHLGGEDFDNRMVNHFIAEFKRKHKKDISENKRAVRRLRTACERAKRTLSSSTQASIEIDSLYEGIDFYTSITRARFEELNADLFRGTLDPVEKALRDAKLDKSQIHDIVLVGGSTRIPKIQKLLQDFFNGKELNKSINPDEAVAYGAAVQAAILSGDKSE
Sequence of HSPA8 (P19120 whole entry): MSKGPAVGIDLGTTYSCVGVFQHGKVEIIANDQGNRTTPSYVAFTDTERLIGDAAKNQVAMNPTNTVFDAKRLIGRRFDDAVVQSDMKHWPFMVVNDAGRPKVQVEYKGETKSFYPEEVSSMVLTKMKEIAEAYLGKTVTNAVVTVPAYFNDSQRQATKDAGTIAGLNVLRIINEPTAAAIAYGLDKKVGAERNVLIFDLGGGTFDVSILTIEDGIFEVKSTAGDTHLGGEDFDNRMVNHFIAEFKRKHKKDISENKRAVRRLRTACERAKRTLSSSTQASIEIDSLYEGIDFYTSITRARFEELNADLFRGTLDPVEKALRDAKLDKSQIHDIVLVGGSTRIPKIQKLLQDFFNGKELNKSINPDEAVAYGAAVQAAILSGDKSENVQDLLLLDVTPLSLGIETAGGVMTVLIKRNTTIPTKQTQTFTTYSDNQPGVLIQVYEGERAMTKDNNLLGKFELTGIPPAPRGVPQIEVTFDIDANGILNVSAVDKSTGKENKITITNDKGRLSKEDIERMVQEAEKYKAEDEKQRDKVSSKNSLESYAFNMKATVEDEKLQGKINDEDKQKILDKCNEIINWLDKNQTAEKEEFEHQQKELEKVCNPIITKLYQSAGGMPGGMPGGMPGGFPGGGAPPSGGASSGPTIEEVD

Regarding “131–151: unphosphorylated (nonprotective) peptide 131–151 of SNRNP70/U1–70K (RIHMVYSKRSGKPRGYAFIEY; UniProt P08621 131-151, looked up, fragment) [reference compound]”, the “colocalization with early endosomal marker EEA1, ex vivo” value in [1] (10 μM Alexa Fluor 488-labeled peptide, 15 min at 37°C, Fig. 3B, S6B, C) is recorded as “colocalization with EEA1 was hardly seen”. In addition, the “CMA activity, average number of fluorescent puncta per cell” value in [2] is recorded as “did not observe any changes in CMA activity”.
Regarding RIHMVYSKRpSGKPRGYAFIEY [P140], the “endogenous HSPA8 ATPase activity” value at HSPA8 was “effectively increase both the endogenous and HSP40-stimulated ATPase activities of HSPA8 in a peptide dose-dependent manner”. Moreover, in [1] (B lymphocytes from 12-wk-old MRL/lpr mice, Alexa Fluor 488-labeled peptide 10 μM, 30 min at 37°C, confocal, Fig. 2A), the “entry pathway into B lymphocytes” value was “endocytosed by a clathrin-dependent mechanism”. The “localization by LysoTracker Red / MitoTracker Deep Red counterstaining” value with MRL/lpr mice splenocytes is recorded as “accumulated into lysosomes”. For the same molecule, in [3] (ALF, pH 4.2, 37°C, LC-MS, Fig. S8), the “time for which the phosphoryl moiety was preserved” value is “about 2 h”. The “dependence of stability on pH” value in series [3] (pH 5.3 and 7.2 compared to 4.2, medium not given) is “more stable at higher pH (5.3 and 7.2 compared to 4.2)”. The “stability over pH in CMA+ lysosomal extracts” value in [4] was “remains stable on a large range of pH”. Further, in [2], the “CMA activity, average number of fluorescent puncta per cell” value is on record as “clearly diminished the average number of puncta per cell in a dose-dependent manner”. In addition, the “CMA activity, average number of puncta per cell” value in [5] is recorded as “significantly diminish CMA activity in a peptide concentration-dependent manner”. The “GAPDH associated with lysosomes, exogenous HSPA8 added” value in series [6] (as above with exogenous HSPA8 in the incubation media, Fig. S10B) is on record as “not even when exogenous HSPA8 was added”. For the same molecule, the “uptake of GAPDH by lysosomes” value in series [6] (difference of GAPDH with and without protease inhibitors, Fig. S10C, D) is “did not significantly modify binding or uptake of GAPDH by CMA”. For the same molecule, the “GAPDH associated with lysosomes” value in [6] (lysosomes 75 μg protein pretreated with protease inhibitors, GAPDH 25 μg, 20 min at 37°C, pH 7.3, increasing peptide concentrations, immunoblot, Fig. S10A) is listed as “did not modify the amount of GAPDH recovered in lysosomes”. Moreover, the “binding of GAPDH to lysosomes” value in series [6] (lysosomes without protease inhibitors, Fig. S10C, D) is on record as “did not significantly modify binding or uptake of GAPDH by CMA”. For the same molecule, the “CTSD expression in purified B cells” value in the series on CTSD was “highly significant reduction”. The “LAMP1 expression in purified B cells” value in the series with LAMP1 is “A similar trend was observed for LAMP1 expression”. For the same molecule, the “Lamp2a mRNA level” value in the series on LAMP2A is given as “lack of change at the mRNA level”. Further, in the series with MRL/lpr lupus-prone mice (MRL/lpr mice), the “protective effect in lupus-prone mice” value is listed as “displays protective properties”. Also, in the series with MRL/lpr lupus-prone mice (MRL/lpr mice, earlier work), the MHCII expression result was “decreases MHCII overexpression”; the “signs of systemic autoimmunity (proteinuria, vasculitis, dermatitis, anti-DNA antibody production)” value is “attenuates biological and clinical signs of systemic autoimmunity”. For the same molecule, in the series on MRL/lpr lupus-prone mice (setting [10]), the HSPA8 expression entry is recorded as “decreases the HSPA8 overexpression observed in this murine strain”; the “autophagy markers SQSTM1/p62 and LC3-II” value is “increases the accumulation of the autophagy markers SQSTM1/p62 (sequestosome 1) and LC3-II”. Further, the “protective effect in lupus patients” value in the series with lupus patients is listed as “displays protective properties”. In addition, in series [7], the “binding to HSPA8” value is recorded as “readily binds to HSPA8”. The “binding to MHCII molecules” value in series [8] was “binds both the HSPA8/HSC70/HSP73 chaperone and major histocompatibility complex class II (MHCII) molecules”.
Regarding RIHMVYSKR[pS]GKPRGYAFIEY [P140 peptide (SNRNP70/U1-70K 131-151, phosphoserine 140)], the binding result in [9] is “binds”.
